ChEMBL document CHEMBL1629709, “Inhibition of melanogenesis and oxidation by protocatechuic acid from Origanum vulgare (oregano)” (J Nat Prod, 2010)
Converted amounts (≈) assume the structure as drawn. The source made the active and inactive calls. No cut-off for these calls is given here.

Assays:
Hs68 = assay: Cytotoxicity against human HS68 cells up to 100 ug/ml after 72 hrs by MTT assay; type: cell-based; conditions: hs68, 72 h
Procedure, shortened: (§1)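 B16 or Hs68 cells (1 × 10^4/well) seeded ≥24 h in DMEM with 10% FBS, then treated 72 h with 0, 5, 10, 20, 50, 100 µg/mL. MTT (0.5 mg/mL) for 4 h, formazan dissolved in DMSO, A570 read. Viability given as % of 0.1% DMSO vehicle culture; independent triplicates, mean ± SD.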

[1] = molecular target: T1, Tyrosinase (Mus musculus) (UniProt P11344); assay: Inhibition of tyrosinase in mouse B16 cells at 10 to 20 ug/ml after 72 hrs by spectrophotometry; type: cell-based
T1 sequence (whole entry): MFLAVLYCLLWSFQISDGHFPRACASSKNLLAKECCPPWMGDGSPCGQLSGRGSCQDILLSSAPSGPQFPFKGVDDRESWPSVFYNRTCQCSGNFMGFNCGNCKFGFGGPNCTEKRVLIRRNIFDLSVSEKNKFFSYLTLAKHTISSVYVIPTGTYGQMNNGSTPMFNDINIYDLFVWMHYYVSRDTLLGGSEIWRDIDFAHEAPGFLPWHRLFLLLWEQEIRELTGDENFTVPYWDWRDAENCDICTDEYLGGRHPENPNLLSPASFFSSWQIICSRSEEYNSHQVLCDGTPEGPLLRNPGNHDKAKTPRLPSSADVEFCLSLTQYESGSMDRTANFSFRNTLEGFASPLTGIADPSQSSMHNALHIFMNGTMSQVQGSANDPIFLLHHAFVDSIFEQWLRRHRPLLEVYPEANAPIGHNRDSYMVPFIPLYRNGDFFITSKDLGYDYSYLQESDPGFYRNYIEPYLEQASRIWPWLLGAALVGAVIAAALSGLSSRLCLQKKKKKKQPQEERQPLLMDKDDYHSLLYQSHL
Procedure, shortened: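 B16 cells (1 × 10^5 cells/mL) plated ≥24 h, then α-MSH (1 µM) alone or with 10 or 20 µg/mL agent for 72 h. Lysed in 50 mM sodium phosphate pH 6.8 with 1% Triton X-100 and freeze-thawed. 100 µL of 10 mM DOPA added, 37 °C for 4 h, DOPA oxidation read at A475 against α-MSH control; independent triplicates.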

[2] = molecular target: T1, Tyrosinase (Mus musculus); assay: Inhibition of DOPA oxidase activity of tyrosinase in mouse B16 cells at 10 to 20 ug/ml after 72 hrs by colorimetry; type: cell-based
Procedure, shortened: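 B16 cells (1 × 10^5 cells/mL) plated ≥24 h, then α-MSH (1 µM) alone or with 10 or 20 µg/mL agent for 72 h. Lysed in 50 mM sodium phosphate pH 6.8 with 1% Triton X-100 and freeze-thawed. Substrate of 6.3 mM MBTH, 1.1 mM DOPA, pH 7.1 buffer with 4% DMF added. 37 °C for 4 h, A508 read against α-MSH control; independent triplicates.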

B16 [3] = assay: Cytotoxicity against mouse B16 cells up to 100 ug/ml after 72 hrs by MTT assay; type: cell-based; conditions: b16, 72 h; procedure, shortened: as §1
[4] = test system: Radical scavenging activity; assay: Antioxidant activity assessed as DPPH radical scavenging activity after 30 mins; type: functional
Procedure, shortened: (§2)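 Sample (100 µL) added to 900 µL of 0.1 mM ethanolic DPPH and kept 30 min in the dark, then A517 read. Scavenging (%) = (1 − Asample/Acontrol) × 100. Control lacks test agent; ascorbic acid used as standard. EC50 estimated from the % inhibition versus concentration plot; mean ± SD, n = 3.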

[5] = Antioxidant activity assessed as trolox equivalent of ABTS radical scavenging activity after 12 to 16 hrs; type: functional
Procedure, shortened: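 ABTS (7 mM) oxidized with 2.45 mM potassium persulfate (final) in the dark at room temperature for 12–16 h. Diluted with ethanol to A734 0.70 ± 0.02 at 30 °C. 0.1 mL sample added to 2.9 mL, 20 min at 30 °C, A734 read. TEAC reported as mg Trolox/g, from the concentration giving the same absorbance change as 1 mg Trolox.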

[6] = test system: Radical scavenging activity; assay: Antioxidant activity assessed as DPPH radical scavenging activity at 20 ug/ml after 30 mins; type: functional; procedure, shortened: as §2
[7] = test system: Radical scavenging activity; assay: Antioxidant activity assessed as DPPH radical scavenging activity at 1 ug/ml after 30 mins; type: functional; procedure, shortened: as §2
[8] = Antioxidant activity in mouse BNL-CL2 cells assessed as inhibition of H2O2-induced ROS production at 20 ug/ml by DCFHDA assay; type: functional; conditions: BNL CL.2, values are per cent of control
Procedure, shortened: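 BNLCL2 cells (1 × 10^5 cells/mL) exposed 24 h to 20 µg/mL agent. Detached, washed, loaded with 10 µM DCFH-DA in PBS for 30 min at 37 °C, then stimulated with 0.1 mM H2O2 for 30 min at 37 °C. DCF fluorescence read at ex 504/em 524 nm against H2O2-treated cells. Independent triplicates.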

[9] = test system: Radical scavenging activity; assay: Antioxidant activity assessed as DPPH radical scavenging activity at 100 ug/ml after 30 mins; type: functional; procedure, shortened: as §2
[10] = test system: Radical scavenging activity; assay: Antioxidant activity assessed as DPPH radical scavenging activity at 10 ug/ml after 30 mins; type: functional; procedure, shortened: as §2
[11] = test system: Radical scavenging activity; assay: Antioxidant activity assessed as DPPH radical scavenging activity at 5 ug/ml after 30 mins; type: functional; procedure, shortened: as §2
B16 [12] = assay: Antimelanogenic activity in mouse B16 cells assessed as decrease in TRP2 expression at 20 ug/ml after 72 hrs by flow cytometry assay; type: functional; conditions: B16, 72 h
Procedure, shortened: (§3)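 B16 cells (1 × 10^5 cells/mL) given α-MSH (1 µM) alone or with 20 µg/mL compound for 72 h. Mouse primary antibodies (1:300) 45 min at 4 °C, FITC anti-mouse IgG (1:500) 30 min at 4 °C. Read by flow cytometry against a normal mouse IgG1 isotype control; n = 3.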

B16 [13] = assay: Antimelanogenic activity in mouse B16 cells assessed as decrease in tyrosinase expression at 20 ug/ml after 72 hrs by flow cytometry assay; type: functional; conditions: B16, 72 h; procedure, shortened: as §3
B16 [14] = assay: Antimelanogenic activity in mouse B16 cells assessed as decrease in MC1R expression at 20 ug/ml after 72 hrs by Western blotting; type: functional, cell-based
Procedure, shortened: (§4)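 B16 cells (1 × 10^5 cells/mL) given α-MSH (1 µM) alone as control or α-MSH plus 20 µg/mL compound, 72 h. Lysis at 4 °C for 20 min in Tris-HCl pH 7.5 buffer with 1% Triton X-100, EGTA, NaCl and PMSF. 40 µg protein run on 12.5% SDS-PAGE and transferred to nitrocellulose. Blocked in 5% skim milk. Probed with target and β-actin antibodies, HRP secondary, ECL detection.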

B16 [15] = assay: Antimelanogenic activity in mouse B16 cells assessed as inhibition of alpha-MSH-induced melanin formation after 72 hrs by spectrophotometry; type: functional, cell-based
Procedure, shortened: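 B16 cells (1 × 10^5 cells/mL) grown 24 h, then α-MSH (1 µM) plus 10 or 20 µg/mL compound in phenol red-free DMEM for 72 h. Melanin released into the medium read at OD 405 nm and expressed as % of 0.1% DMSO vehicle control. Independent triplicate experiments, mean ± SD.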

[16] = Antioxidant activity assessed as reducing capacity of the compound up to 100 ug/ml after 20 mins; type: functional
Procedure, shortened: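 Sample (0.2 mL; 0, 1, 5, 10, 20, 100 µg/mL) mixed with sodium phosphate buffer pH 6.6 and 1% potassium ferricyanide, 50 °C for 20 min. 10% TCA added, centrifuged at 10000g for 10 min. Upper layer mixed with water and 0.1% FeCl3. A700 taken directly as reducing power; ascorbic acid standard; mean ± SD, n = 3.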

Liver [17] = assay: Antioxidant activity in mouse liver assessed as inhibition of Fe2+/ascorbate-induced lipid peroxidation up to 100 ug/ml by TBARS assay relative to control; type: functional, tissue-based
Procedure, shortened: (§5)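 Male ICR mice, 7 weeks, 30–35 g. Liver or brain homogenized 1:1 (w/v) in ice-cold 40 mM Tris-HCl pH 7.4 and spun at 3000g. Supernatant incubated with sample (20 or 100 µg/mL), 10 µM FeSO4 and 0.1 mM ascorbic acid, 37 °C for 1 h. TCA then TBA added, 80 °C for 20 min, A532 of MDA-TBA read with MDA standard; % inhibition versus control.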

B16 [18] = assay: Antimelanogenic activity in mouse B16 cells assessed as decrease in MITF expression at 20 ug/ml after 72 hrs by Western blotting; type: functional, cell-based; procedure, shortened: as §4
B16 [19] = assay: Antimelanogenic activity in mouse B16 cells assessed as decrease in TRP1 expression at 20 ug/ml after 72 hrs by flow cytometry assay; type: functional; conditions: B16, 72 h; procedure, shortened: as §3
B16 [20] = assay: Antimelanogenic activity in mouse B16 cells assessed as decrease in TRP2 expression at 20 ug/ml after 72 hrs by Western blotting; type: functional, cell-based; procedure, shortened: as §4
B16 [21] = assay: Antimelanogenic activity in mouse B16 cells assessed as decrease in MCIR expression at 20 ug/ml after 72 hrs by flow cytometry assay; type: functional; conditions: B16, 72 h; procedure, shortened: as §3
B16 [22] = assay: Antimelanogenic activity in mouse B16 cells assessed as decrease in tyrosinase expression at 20 ug/ml after 72 hrs by Western blotting; type: functional, cell-based; procedure, shortened: as §4
B16 [23] = assay: Antimelanogenic activity in mouse B16 cells assessed as decrease in MITF expression at 20 ug/ml after 72 hrs by flow cytometry assay; type: functional; conditions: B16, 72 h; procedure, shortened: as §3
B16 [24] = assay: Antimelanogenic activity in mouse B16 cells assessed as decrease in TRP1 expression at 20 ug/ml after 72 hrs by Western blotting; type: functional, cell-based; procedure, shortened: as §4
[25] = Antioxidant activity assessed as ferrous ion chelating effect after 10 mins; type: functional
Procedure, shortened: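 Ferrozine method. 10 µL sample with 20 µL of 2 mM FeCl2 for 5 min, then 40 µL of 5 mM ferrozine added and volume brought to 1 mL with water. Shaken and held 10 min at room temperature, A562 read. EDTA as positive control. Chelation (%) = (1 − Asample/Acontrol) × 100.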

[26] = Antioxidant activity assessed as inhibition of Fe2+/ascorbate-induced lipid peroxidation by TBA assay; type: functional
Procedure, shortened: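 Commercial liposomes (225–250 nm) with 10 mM FeSO4 and 10 mM ascorbic acid (11 µL each) plus compound in 50 mM sodium phosphate buffer pH 7.4, 2.5 mL final volume, 37 °C for 1 h. Stopped with TBA/TCA and EDTA, then heated at 100 °C for 20 min. Centrifuged and MDA adduct read at A532. Four replicates; inhibition (%) = (1 − Asample/Acontrol) × 100.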

B16 [27] = assay: Effect on nuclear morphology of mouse B16 cells at 20 ug/ml after 72 hrs by Hoechst 33342 staining in presence of alpha-MSH; type: ADME, cell-based; conditions: b16, 72 h
Procedure, shortened: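 B16 cells (1 × 10^5 cells/mL) given α-MSH (1 µM) alone or with 20 µg/mL compound for 72 h. Fixed in 4% paraformaldehyde, nuclei stained with 0.1 µg/mL Hoechst 33342, and viewed by inverted fluorescence microscopy (200×).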

Brain = assay: Antioxidant activity in mouse brain assessed as Fe2+/ascorbate-induced lipid peroxidation up to 100 ug/ml by TBARS assay relative to control
Liver [28] = assay: Antioxidant activity in mouse liver assessed as inhibition of Fe2+/ascorbate-induced lipid peroxidation up to 20 ug/ml by TBARS assay relative to control; type: functional, tissue-based; procedure, shortened: as §5

SMILES | Activity (Hs68) | inhibition [1] | inhibition [2] | Activity (B16 [3]) | EC50 [4] | EC50 [5] | Activity [6] | Activity [7] | response, % of control at 20 µg/mL [8] | Activity [9] | Activity [10] | Activity [11] | other results
OC[C@H]1O[C@@H](Oc2ccc(O)cc2)[C@H](O)[C@@H](O)[C@@H]1O [ARBUTIN] | Toxic | 33.1% | 30.9% | Toxic | – | – | – | – | – | – | – | – | –
O=C1O[C@H]([C@@H](O)CO)C(O)=C1O [ASCORBIC ACID] | Toxic | 29.8% | 41.7% | Toxic | 4.2 µg/mL (≈ 23.8 µM) | 4.9 µg/mL | 81.4% | 0% | 102% | 87.6% | 71.3% | 62.5% | –
O=C(O)c1ccc(O)c(O)c1 [PROTOCATECHUIC ACID] | Non-toxic | 22.2% | 57.4% | Non-toxic | 2.1 µg/mL (≈ 13.6 µM) | 4 µg/mL | 74.6% | 43% | 85.1% | 82.7% | 70.4% | 68.4% | inhibition at 20 µg/mL (B16 [12]): 29.3%; inhibition at 20 µg/mL (B16 [13]): 34.8%; inhibition (B16 [14]): Active; inhibition (B16 [15]): Dose-dependent effect; Activity [16]: inactive; Activity (Liver [17]): Dose-dependent effect; inhibition (B16 [18]): Active; inhibition at 20 µg/mL (B16 [19]): 54.6%; inhibition (B16 [20]): Active; inhibition at 20 µg/mL (B16 [21]): 21.1%; inhibition (B16 [22]): Active; inhibition at 20 µg/mL (B16 [23]): 46.6%; inhibition (B16 [24]): Active; Activity [25]: inactive; inhibition [26]: Dose-dependent effect; Activity (B16 [27]): Non-toxic; MDA-TBA level relative to control (Brain): 14.9%; Activity (Liver [28]): Dose-dependent effect
Cc1c(C)c2c(c(C)c1O)CCC(C)(C(=O)O)O2 (configuration not stated) [TROLOX] | – | – | – | – | – | – | – | – | 81.2% | – | – | – | –
